Experimental findings from ChEMBL document CHEMBL1687687, “Identification of a New Series of STAT3 Inhibitors by Virtual Screening” (ACS Med Chem Lett, 2010) are described below.

Data set [1] addresses T1, Signal transducer and activator of transcription 1-alpha/beta (Homo sapiens) (UniProt P42224).
T1 sequence (whole entry): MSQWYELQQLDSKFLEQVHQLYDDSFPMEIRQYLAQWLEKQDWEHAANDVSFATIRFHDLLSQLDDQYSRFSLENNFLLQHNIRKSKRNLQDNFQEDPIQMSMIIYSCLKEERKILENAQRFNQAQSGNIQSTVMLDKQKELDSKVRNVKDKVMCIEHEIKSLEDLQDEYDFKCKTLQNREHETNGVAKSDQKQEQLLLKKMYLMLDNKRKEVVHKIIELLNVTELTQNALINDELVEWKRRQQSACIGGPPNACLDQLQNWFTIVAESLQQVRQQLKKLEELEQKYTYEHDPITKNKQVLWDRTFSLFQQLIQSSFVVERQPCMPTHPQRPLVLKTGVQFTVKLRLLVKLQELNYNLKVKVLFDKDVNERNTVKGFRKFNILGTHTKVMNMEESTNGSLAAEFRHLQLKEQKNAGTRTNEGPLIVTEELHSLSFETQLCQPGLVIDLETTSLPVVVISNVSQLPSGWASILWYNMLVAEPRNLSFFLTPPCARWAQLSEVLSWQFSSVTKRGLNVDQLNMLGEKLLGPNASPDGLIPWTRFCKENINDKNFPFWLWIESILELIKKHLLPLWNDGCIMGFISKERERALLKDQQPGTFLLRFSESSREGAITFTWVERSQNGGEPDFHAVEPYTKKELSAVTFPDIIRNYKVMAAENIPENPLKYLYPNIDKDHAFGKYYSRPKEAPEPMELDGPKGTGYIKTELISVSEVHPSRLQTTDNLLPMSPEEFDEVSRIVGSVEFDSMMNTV
As to the kind of experiment: Inhibition of STAT1 DNA binding activity in IL-6 stimulated human MDA-MB-468 cells at 50 uM by transcription factor ELISA. Format: cell-based. A general note: An ELISA detects its analyte on a solid surface through an enzyme-linked reagent.

Data set [2] has as its target T2, Signal transducer and activator of transcription 3 (Homo sapiens, UniProt P40763). As to the kind of experiment: Inhibition of STAT3 in human MDA-MB-468 cells assessed as reduction in cyclin D1 expression at 10 uM by Western blotting. Format: cell-based. In a few lines:
(§1)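 MDA-MB-468 breast cancer cells were treated with compound at a series of concentrations. Cell lysates were analysed by Western blotting for c-myc, cyclin D1 and survivin, with STAT3 Tyr705 phosphorylation probed alongside.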

For data set [3], the species on record is Mus musculus. As to the kind of experiment: Toxicity in BALB/cA-v/v nude mouse assessed as increase in body weight relative to control. Format: organism-based. To be noted: in vivo. In outline:
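Human SCC-3 lymphoma cells implanted subcutaneously in nude mice. Compound given by oral gavage at 160 mg/kg once daily for 4 days. Tumour growth was assessed on day 4 against untreated controls, with significance taken at p < 0.05. Body weight and signs of toxicity were monitored over the same period.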

The species entered for data set [4] is Mus musculus. As to the kind of experiment: Toxicity in BALB/cA-v/v nude mouse assessed as mortality. Format: organism-based. As to conditions: in vivo.
Data set [5] deals with T2, Signal transducer and activator of transcription 3. As to the kind of experiment: Inhibition of STAT3 in human MDA-MB-468 cells assessed as reduction in c-myc expression at 50 uM by Western blotting. It counts as cell-based. In a few lines:
as §1
Background: Immunoblotting shows a protein as a band on a membrane.

Data set [6] shares this target. Briefly: Inhibition of STAT3 transcriptional activity in human HeLa cells by luciferase reporter gene assay. Format: cell-based. In outline:
(§2)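 STAT3-dependent luciferase reporter gene assay in HeLa cells. Activity is reported as percent inhibition at a single 100 μM concentration, or as an IC50.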
Background: In a reporter assay the amount or activity of a reporter protein is the signal.

Data set [7] has the same target. Briefly: Inhibition of STAT3 in human MDA-MB-468 cells assessed as reduction in c-myc expression at 10 uM by Western blotting. It counts as cell-based. In a few lines: as §1
Data set [8] shares this target. Briefly: Inhibition of STAT3 in human MDA-MB-468 cells assessed as reduction in survivin expression at 50 uM by Western blotting. Format: cell-based. In outline:
as §1

Data set [9] has the same target. Briefly: Inhibition of STAT3 transcriptional activity in human HeLa cells at 100 uM by luciferase reporter gene assay. Format: cell-based. In a few lines: as §2
Data set [10] can be described thus: Plasma concentration in CD1(ICR) mouse at 160 mg/kg, po after 8 hrs by LC-MS analysis. It counts as ADME, organism-based. More on the design: dose 160 mg/kg, route oral.
Data set [11] addresses T2, Signal transducer and activator of transcription 3. Briefly: Inhibition of STAT3 dimerization transfected in HEK293 cells at 100 uM after 24 hrs followed by 1 hr stimulation with 50 ng/ml IL-6 by FRET assay. To be noted: 10 uM, in the assay text read “at 10 uM” for “at 100 uM”. Format: cell-based. In outline:
(§3)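 Cell-based FRET dimerization read-out in HEK293 cells co-expressing STAT3-CFP and STAT3-YFP. Cells were pretreated with compound before IL-6 stimulation, and the FRET signal from the STAT3–STAT3 interaction was measured. Values are given as percent inhibition of the signal.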

Data set [12] addresses T3, Signal transducer and activator of transcription 5B (Homo sapiens) (UniProt P51692).
T3 sequence (whole entry): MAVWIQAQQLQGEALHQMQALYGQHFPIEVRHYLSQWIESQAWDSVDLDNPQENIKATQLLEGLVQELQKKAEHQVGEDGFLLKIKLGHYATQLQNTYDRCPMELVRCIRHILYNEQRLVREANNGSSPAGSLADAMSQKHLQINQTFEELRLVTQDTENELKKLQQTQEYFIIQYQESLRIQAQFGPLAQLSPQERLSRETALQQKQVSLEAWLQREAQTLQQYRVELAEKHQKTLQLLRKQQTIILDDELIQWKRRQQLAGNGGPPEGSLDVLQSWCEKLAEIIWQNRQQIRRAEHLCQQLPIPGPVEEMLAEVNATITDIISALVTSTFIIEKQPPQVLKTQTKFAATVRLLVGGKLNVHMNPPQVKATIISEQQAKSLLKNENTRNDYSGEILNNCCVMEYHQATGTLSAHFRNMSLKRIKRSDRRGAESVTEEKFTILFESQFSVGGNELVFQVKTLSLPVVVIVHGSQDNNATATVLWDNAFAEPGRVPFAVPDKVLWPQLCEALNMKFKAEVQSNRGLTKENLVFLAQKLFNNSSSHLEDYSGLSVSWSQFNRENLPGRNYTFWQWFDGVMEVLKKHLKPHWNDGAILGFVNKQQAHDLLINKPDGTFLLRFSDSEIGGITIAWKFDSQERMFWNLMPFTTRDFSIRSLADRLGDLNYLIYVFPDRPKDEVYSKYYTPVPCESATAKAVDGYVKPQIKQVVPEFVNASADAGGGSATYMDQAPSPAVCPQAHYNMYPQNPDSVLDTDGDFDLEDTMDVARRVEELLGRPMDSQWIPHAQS
As to the kind of experiment: Inhibition of STAT5b DNA binding activity in IL-6 stimulated human MDA-MB-468 cells at 50 uM by transcription factor ELISA. It counts as cell-based.

The next data set relates to MDA-MB-468. As to the kind of experiment: Induction of apoptosis in human MDA-MB-468 cells assessed as increase in caspase3/7 activity at 1-100 uM by fluorescence assay. It counts as functional, cell-based.
For data set [13], the target named is T2, Signal transducer and activator of transcription 3. Briefly: Inhibition of STAT3 in human MDA-MB-468 cells assessed as reduction in survivin expression at 20 uM by Western blotting. It counts as cell-based. In outline: as §1
The target is the same in data set [14]. As to the kind of experiment: Inhibition of STAT3 dimerization transfected in HEK293 cells at 50 uM after 24 hrs followed by 1 hr stimulation with 50 ng/ml IL-6 by FRET assay. Format: cell-based. In a few lines: as §3

The term inhibition denotes the change of the read-out against control, counted positive when it falls. Usually IC50 stands for the midpoint of a concentration-inhibition curve. A low value points to higher potency.

Active and inactive are the calls of the source. No cut-off for these calls is given here.

T2 sequence (P40763 whole entry): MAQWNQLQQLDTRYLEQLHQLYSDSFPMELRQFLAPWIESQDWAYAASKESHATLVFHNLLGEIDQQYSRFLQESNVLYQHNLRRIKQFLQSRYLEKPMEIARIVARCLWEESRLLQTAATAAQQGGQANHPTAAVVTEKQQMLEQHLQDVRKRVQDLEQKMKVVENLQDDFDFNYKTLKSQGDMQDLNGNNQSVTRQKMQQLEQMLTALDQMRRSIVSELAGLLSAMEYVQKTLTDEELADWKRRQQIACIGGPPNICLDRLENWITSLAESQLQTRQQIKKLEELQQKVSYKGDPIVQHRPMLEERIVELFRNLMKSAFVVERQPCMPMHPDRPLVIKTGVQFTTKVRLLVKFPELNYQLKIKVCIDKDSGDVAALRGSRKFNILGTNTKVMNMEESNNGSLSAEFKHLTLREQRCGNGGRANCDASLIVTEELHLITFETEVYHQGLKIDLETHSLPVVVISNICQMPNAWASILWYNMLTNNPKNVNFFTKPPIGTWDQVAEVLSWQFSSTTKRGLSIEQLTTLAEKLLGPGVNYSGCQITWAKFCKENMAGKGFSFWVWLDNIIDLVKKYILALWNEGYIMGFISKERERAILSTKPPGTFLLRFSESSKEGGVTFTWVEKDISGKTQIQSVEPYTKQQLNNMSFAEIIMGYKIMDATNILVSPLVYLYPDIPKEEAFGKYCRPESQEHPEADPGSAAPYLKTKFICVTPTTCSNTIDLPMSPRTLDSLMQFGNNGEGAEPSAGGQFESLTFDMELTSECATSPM

As to `O=C(Nc1nnc(-c2ccco2)o1)c1cc(-c2ccccc2)nc2ccccc12`, the inhibition result in [1] and in data set [12] was “inactive” in each case. The inhibition result in data set [2], in data set [5], in [7], in [8] and in data set [13] was “Active” throughout. Also, the Activity result in the data set listed under Mus musculus [3] and in the data set filed under Mus musculus [4] was “Non-toxic” in each case. The same compound came in with an IC50 in data set [6] of 74 µM. Moreover, the inhibition amounted to 99% in [9], 9% in data set [11] and 62% in data set [14]. Besides, in data set [10], the concentration at 8 h is over 260 µM. Also, the result in the data set with MDA-MB-468 was Active.
